Beta cell apopt = beta cell apoptosis inhibition; AID 435005; actives 0.8% (n = 300,000); protection from apoptosis, % (concentration not given with the values); INS-1E cytokine-induced death, ATP luminescence, 48 h; percent of positive-control rescue, neutral wells zero;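 active = Every replicate reaches about 75%, or at least half do and their mean reaches it too, limit read from the data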;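 note: 0% = cytokine-treated negative control wells and 100% = positive control rescue; higher means more ATP so stronger rescue from cytokine killing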
Calb FLC = C. albicans growth modulation with fluconazole; C. albicans CaCi-2 (fluconazole-resistant clinical isolate) + fluconazole, Alamar Blue growth, 48 h; growth inhibition, % (test concentration not listed); actives 0.57% (n = 300,000); AID 1979;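 active = growth inhibition above about 58% in most replicates, limit read from the data, passing the limit was not always enough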;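 note: all wells also contain fluconazole at 8 µg/ml as a sub-toxic cotreatment; 0% = median of DMSO wells and 100% = median of geldanamycin control wells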
H9c2 TAG inh = inhibitors of triacylglycerol accumulation; H9c2 cells, Nile Red lipid (TAG) fluorescence; cells loaded with 200 µM oleic acid; inhibition, % at 12.5 µM; actives 0.66% (n = 230,000); AID 651582;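 active = pattern-corrected inhibition of lipid staining of at least 50% with the nuclear-stain viability signal not falling by more than 50%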;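 note: 0% = DMSO wells and 100% = triacsin C control wells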
CSC inhib = cancer stem cell inhibition | cancer stem cell-like cells viability, luminescence | inhibition, % at 7.5 µM | actives 1.1% (n = 300,000); in the data active = inhibition above about 75%; tested in HMLE shEcad cells
A1 inh = inhibitors of the anti-apoptotic protein A1, read as caspase activation; actives 0.066% (n = 330,000); MEF A1-2A-BIM cells, Caspase-Glo 3/7 luminescence, 3 h; percent of clofoctol response, vehicle zero; caspase activation, % (test concentration not listed);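 active = over half of replicate activation scores above 10%, or exactly half above 10 with the replicate mean above 10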
T cruzi inh = blocks replication of Trypanosoma cruzi; inhibition, % (no concentration beside the values); actives 1.4% (n = 300,000); T. cruzi beta-gal in NIH3T3, luminescence, 90 h; AID 1885;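 active = mean inhibition across valid replicates above about 55%, limit read from the data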;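 note: signal also drops with host cell toxicity which is not excluded here; 0% = plate median of DMSO wells and 100% = zero luminescence signal; higher percent means less beta-gal luminescence so fewer parasites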
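Assay system: NIH/3T3 host cells with β-galactosidase reporter T. cruzi; input: 5,000 host fibroblasts per well; compound: single 50 nL compound addition per well in DMSO; timing: ≥90 h infection period, 3 h prior cell attachment; measured by: GalScreen β-gal luminescence, detergent lysis, 60 min; evaluation: percent inhibition of parasite-derived β-gal signal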
Active calls of the source: *; ? = inconclusive; . = no result given. Rows were chosen to be rich in hits. Some 3.1% of all compounds tested hit in one or more screens of this group.

SMILES | Beta cell apopt | Calb FLC | H9c2 TAG inh | CSC inhib | A1 inh | T cruzi inh
O=c1cc(N2CCOCC2)[nH]c(=O)n1C1CCCCC1 | -1 | 8 | -1 | -14 | 1 | -4
Cc1ccc(-n2cccc2C(=O)NS(=O)(=O)c2ccc(C)cc2)cc1 | 1 | -17 | 7 | -7 | -1 | 2
Cc1cc(C)n(CCOc2ccc(Br)cc2)n1 | -4 | -3 | -32 | -13 | 0 | 2
CC(C)(C)C(=O)Nc1ccc(C(=O)N/N=C/c2ccccc2OC(=O)c2ccccc2)cc1 | 87* | -16 | . | -11 | 0 | -2
COc1cc(OC)cc(C(=O)NC(=S)NNC(=O)c2cnccn2)c1 | 85* | -3 | . | 106* | 0 | 36
O=S(=O)(c1cccs1)N1CCN(CCOc2ccc(Cl)cc2)CC1 | -6 | . | -16 | 24 | 0 | .
COc1nnc(-c2ccc(N3CCCCC3)c(NC(=O)COc3ccccc3)c2)c2ccccc12 | . | . | -4 | . | . | .
COC(=O)[C@@H](Cc1ccccc1)N(Cc1ccccc1)S(=O)(=O)N(Cc1ccccc1)[C@H](Cc1ccccc1)C(=O)OC | 119* | . | 12 | 26 | 1 | .
O=C(NN=Cc1ccccc1OC(F)F)c1cccc(S(=O)(=O)N2CCCC2)c1 | 1 | . | -4 | 5 | 0 | .
CCc1ccc(CCC(=O)Nc2ncc(Cc3ccccc3Cl)s2)o1 | 10 | 26 | . | 82* | 2 | -7
COCOc1ccc(-c2ncc(OC)nc2NC(=O)c2cc(C)oc2C)cc1 | . | . | -7 | . | . | .
COc1cc(OC)nc(-n2ncc(Br)c(Br)c2=O)n1 | 99* | . | . | 107* | -1 | .
O=C(Nc1ccccc1)Nc1ccccc1-n1ccnc1 | 5 | 23 | 14 | -19 | -1 | 61*
O=C(Nc1ccc(Cl)cc1)N1CCCN(c2ccc(C(F)(F)F)cc2[N+](=O)[O-])CC1 | -3 | 1 | -4 | 83* | 0 | 21
CN(C)c1ccc(N/C=C/C(=O)c2ccc(F)cc2)cc1 | 10 | 5 | . | 47 | -10 | 60*
COc1cc2c(cc1OC)CN(c1nc(-c3cccnc3)nc3ccccc13)CC2 | 7 | 7 | 2 | -10 | 0 | 55*
COC(=O)c1c(NC(=O)c2ccccc2)sc2c1CC(C)(C)OC2 | -2 | -7 | . | 80* | 0 | -17
N#Cc1cccc(NC(=O)c2cncn2-c2ccccc2)c1 | -5 | 3 | . | 4 | -1 | -12
COc1ccc(/C=C2\SC(=S)N(CCCC(=O)N3CCN(C)CC3)C2=O)cc1 | -21 | -5 | . | 30 | -2 | 60*
COc1ccccc1C(=O)Nc1ccnn1C1CCN(Cc2cnc(N(C)C)s2)CC1 | -4 | -3 | 13 | 0 | -1 | 56*
COc1ccc(C(=O)N/N=C(\C)Cn2cnc([N+](=O)[O-])n2)cc1 | 11 | 17 | . | 9 | 1 | 56*
CCCCC(=O)NC(c1ccc(Cl)cc1Cl)c1ccc2cccnc2c1O (stereo unspecified) | 85* | 96* | . | 109* | 0 | 64*
C=CCN(C(=O)Cc1cccs1)c1nc(-c2ccc(S(C)(=O)=O)cc2)cs1 | 8 | 14 | . | 28 | 2 | 14
COc1ccc(S(=O)(=O)N(CC(=O)NC2CCCCC2)c2ccc(F)cc2)cc1 | 1 | -1 | 1 | -2 | -1 | -4
Clc1ccccc1CN(Cc1ccccc1)C(c1cccs1)c1nnnn1C1CCCC1 (stereo unspecified) | 9 | . | 0 | 24 | 1 | 35
SMILES | Beta cell apopt | Calb FLC | H9c2 TAG inh | CSC inhib | A1 inh | T cruzi inh
CCOCCCNC(=O)/C(C#N)=C/c1ccc(-c2ccc(S(=O)(=O)N3CCOCC3)cc2)o1 | -5 | -5 | . | 10 | 0 | -3
CN(CC(=O)Oc1ccc(-c2nnco2)cc1)S(=O)(=O)c1ccc(F)cc1 | -1 | 3 | 3 | -3 | 0 | -9
COc1cc([N+](=O)[O-])cc(/C=C2/SC(=S)N(Cc3ccccc3)C2=O)c1O | 17 | ? | . | 92* | 1 | 11
COc1cc(OC)cc(C(=O)NNC(=S)NC(=O)c2cccnc2)c1 | 6 | -7 | . | 16 | -1 | -9
Cc1cccc(N/N=C/c2ccc(O)c(O)c2O)c1 | -4 | -4 | -1 | 6 | 0 | 1
C/C(=N/Nc1nc(-c2ccccc2)cc(-c2ccc(F)cc2)n1)c1cccc(N)c1 | 79* | -4 | . | 43 | -1 | 25
Cn1nc([N+](=O)[O-])c(C(C#N)c2ccccn2)c(Cl)c1=O (stereo unspecified) | -40 | . | . | 88* | 0 | 64*
O=S(=O)(c1ccc(Cl)cc1)N1CCN(C2CCN(Cc3ccccc3)CC2)CC1 | -4 | -19 | 12 | 70 | 1 | 61*
CC(C)c1ccc(/C=C(\c2nc3ccccc3[nH]2)S(=O)(=O)c2ccccc2)cc1 | 102* | -2 | . | 46 | -2 | 49
Nc1ncnc2c1ncn2[C@@H]1O[C@H](COP(=O)(O)O)[C@@H](O)[C@H]1O | -2 | . | -6 | 4 | 0 | -15
O=C(Cc1ccccc1)NC(Nc1ccccc1)C(Cl)(Cl)Cl (stereo unspecified) | -4 | 0 | . | 10 | 1 | -6
CCOc1ccc(CN2CCCC(N3CCN(c4ccc(OC)cc4)CC3)C2)cc1 (stereo unspecified) | 3 | -5 | 1 | 5 | 1 | 59*
O=C(NCCc1c[nH]c2ccccc12)C(=O)c1c[nH]c2ccccc12 | . | -2 | . | 112* | 0 | 19
O=C(Nc1ccccc1N1CCN(C(=O)c2ccc(Cl)cc2)CC1)c1ccc(Br)cc1 | . | 14 | 44 | -3 | 0 | 64*
COc1ccccc1NS(=O)(=O)c1cc(-c2cnc(C3CC3)o2)ccc1C | 7 | -4 | . | -7 | 0 | -96
CN1C[C@@H]2C(c3ccccc3)C3(c4ccc(C#N)cc4)CC2(C3)[C@H]1c1ccccc1 (stereo partly specified) | 14 | -35 | -13 | 8 | 0 | 27
CCOC(=O)[C@@H]1[C@H]2COc3ccccc3[C@@H]2N2C(=O)N(c3ccc(Cl)cc3)C(=O)[C@]12C | 13 | 9 | 13 | 2 | 0 | 6
CC(/C=C/c1ccco1)=N/NC(=O)CNc1ccccc1C | 1 | -27 | 1 | 6 | 1 | 7
Cc1occc1C(=O)N/N=C/c1c(O)ccc2ccccc12 | 76* | 12 | . | 57 | -1 | 25
Cc1ccc(N2C(=O)C3C4CCC(O4)C3C2=O)c(OC(F)F)c1 (stereo unspecified) | -3 | . | -5 | . | 1 | .
CCOC(=O)CCCCCC(=O)Nc1ccc2c(c1)CC(=O)N([C@H](C)CO)C[C@H](C)[C@H](CN(C)S(=O)(=O)c1ccc(OC)cc1)O2 | -9 | . | 4 | -10 | 0 | .
COc1ccc2[nH]c(CN3CCN(CC=C(C)C)C(CCO)C3)c(C)c2c1 (stereo unspecified) | -4 | -10 | 18 | 14 | 0 | 41
O=C(CC12CC3CC(CC(C3)C1)C2)NC(=S)NCc1ccco1 | 12 | -22 | 16 | 45 | 1 | 56*
COc1ccc2nc(C)cc(SCC(=O)N/N=C/c3ccc(O)cc3O)c2c1 | 77* | -40 | . | 104* | 0 | -2
